# CHOP UPR activ – activators of apoptotic CHOP UPR arm, primary screen, cell-based, CHO-CHOP luciferase reporter, luminescence, uHTS; activation, % at 10 µM; UPR activation; percent of tunicamycin response over DMSO baseline; hit rate 0.34% among 330,000;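 active = at 10 µM dose, activation of 40% or more, normalized to positive control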;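 also: 100% = tunicamycin at 10 µg/mL and 0% = DMSO alone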
#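 System: CHO-CHOP luciferase reporter cell line | Buffer or medium: F12 medium containing 10% fetal bovine serum | Doses: One dose, 10 µM in 0.5% DMSO | Times: 6 h compound exposure at 37 °C after overnight seeding | Signal: Luciferase luminescence | Read-out: % activation vs tunicamycin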
# T cruzi repl – inhibitors of intracellular T. cruzi growth, primary screen, luminescence, NIH3T3 host cells; T. cruzi beta-gal in NIH3T3, 90 h; inhibition, % (test concentration not listed); hit rate 1.4% among 300,000; AID 1885, 2009;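 active = mean inhibition across valid replicates above about 55%, limit read from the data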;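 also: signal also drops with host cell toxicity which is not excluded here; 0% = plate median of DMSO wells and 100% = zero luminescence signal; higher percent means less beta-gal luminescence so fewer parasites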
#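 Incubation – ≥90 h infection period, 3 h prior cell attachment · System – NIH/3T3 fibroblasts plus reporter T. cruzi · Doses – compound pinned at 50 nL/well, DMSO · Read-out basis – percent inhibition of parasite-derived β-gal signal · Signal – luminescent β-galactosidase signal after 60 min lysis · Also added – 5000 T. cruzi trypomastigotes/well · Medium – Low-serum DMEM with 2% FBS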
# Dynein transport – inhibitors of GR-EGFP nuclear translocation, primary screen, dynein cargo transport inhibitor project, imaging, high-content, 3617.4 mouse cells; hit rate 0.47% among 220,000; z-score, hits read low; AID 1381, 2008; test concentration mostly 20 µM; stimulated with dexamethasone, 1 µM; hits give low values;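 active = plate z-score of nuclear minus cytoplasmic receptor signal below a set negative limit, without overly bright fluorescence or cell loss, cut at about -3.5 in these data, passing the limit was not always enough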;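 also: z-score of nuclear minus cytoplasmic ring GR-EGFP intensity difference per well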
#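 Schedule: 48 h induction, then 1 h compound, then 30 min agonist, 37 °C. Buffer or medium: tetracycline-free induction medium containing charcoal-stripped FBS. Reagent: 1.0 µM final dexamethasone stimulus. Evaluation: nuclear versus cytoplasmic GR-EGFP signal, averaged per well. Signal: high-content fluorescence imaging after fixation.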
# XBP1 UPR activ – activators of adaptive XBP1 UPR arm, primary screen, cell-based, CHO-XBP1 luciferase reporter, luminescence, uHTS | AID 463104, 2010 | activation, % at 20 µM | IRE1-XBP1 UPR activation; percent of tunicamycin response, DMSO as zero | hit rate 0.33% among 330,000;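 active = versus positive control, 20 µM dose yields 30% or more activation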;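 also: 100% = tunicamycin at 10 µg/mL and 0% = DMSO only wells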
#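 assay system = CHO-XBP1 luciferase reporter cells | amount = 1000 cells/well | buffer or medium = F12 plus 10% FBS | compound dosing = single point, 20 µM final compound, 1% DMSO | incubation = 16-18 h cell attachment at 37 °C, then 6 h compound exposure | detection = Steady-Glo luminescence read | controls = tunicamycin 10 µg/mL and vehicle-only wells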
# L major viab – Leishmania major promastigote growth inhibition, primary screen; inhibition, % at 10 µM; hit rate 9% among 200,000; Leishmania major promastigotes, resazurin fluorescence viability; in the data active = inhibition above about 50%;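 also: promastigotes grown with compound for 44 hours at 28 °C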
# CHOP inh – inhibitors of CHOP promoter induction, primary screen, cell-based, unfolded protein response, luciferase reporter; CHO-K1 CHOP-promoter luciferase, tunicamycin-induced, 15-18 h; inhibition, % at 10 µM; hit rate 3.8% among 220,000;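 active = compounds that reduced the stress-induced luciferase reporter signal by more than about 70% of percent inhibition, limit read from the data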;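 also: 0% = tunicamycin plus vehicle and 100% = wells without tunicamycin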
# * = called active by the depositor; . = not tested or not shown. Only a selection was taken, and hits are over-represented in it overall.
SMILES,CHOP UPR activ,T cruzi repl,Dynein transport,XBP1 UPR activ,L major viab,CHOP inh
CC(C)CCSc1nc(N2CCOCC2)c2c(c1C#N)CC(C)(C)OC2,-2,67*,0.8,1,13,49
Cc1ccccc1CC1(CO)CCCN(Cc2ccccc2Cl)C1 (stereo not drawn),1,21,.,-2,.,.
COc1cccc(C(C(=O)NCc2ccccc2)N(C(=O)c2csnn2)C2CC2)c1 (stereo not drawn),-1,-12,.,3,.,.
Cc1cc(S(=O)(=O)N2CCOCC2)ccc1OCC(=O)NCc1ccccn1,1,-14,.,-3,.,.
CN(C)c1ccc(N=Nc2ccccc2C(=O)OCC(=O)NCC2CCCCC2)cc1,5,13,1.2,11,97*,36
C[C@H](CO)N1C[C@H](C)[C@@H](CN(C)S(=O)(=O)c2cn(C)cn2)Oc2ccc(NC(=O)Cc3ccccc3)cc2C1=O,2,.,.,-1,.,.
Cc1ccsc1C(=O)C1CCCN(Cc2cn(C)nc2-c2ccccc2)C1 (stereo not drawn),-2,5,-1.5,0,6,31
CCOCCCN(Cc1cc2cc(C)cc(C)c2[nH]c1=O)C(=O)N(CC)CC,-1,15,-0.1,1,58*,17
O=C1N/C(=C/c2ccc(N3CCOCC3)o2)C(=O)N1c1ccccc1,.,.,-6.2*,.,0,-25
Cn1c(NN)nc2c1c(=O)n(Cc1ccccc1)c(=O)n2C,2,-7,.,-10,.,.
O=C(c1ccc([N+](=O)[O-])cc1)N1CCSC1c1cccc(Cl)c1 (stereo not drawn),0,11,0.074,-3,51*,28
CCOc1ccccc1C(=O)NC1CCN(Cc2ccccc2)CC1,-1,42,.,-4,.,.
CCOc1ccccc1NC(=O)c1cc(S(=O)(=O)N2CCOCC2)ccc1C,2,-9,.,1,.,.
COCc1cc(CNC(=O)C2CCC(=O)N(Cc3cccc(OC)c3)C2)[nH]n1 (stereo not drawn),0,2,.,-5,.,.
COc1cc(/C(C)=N/NC(=O)CSc2nncn2C)ccc1OCc1ccccc1Cl,0,9,-0.47,1,73*,2
Cc1ccc2c(c1)[C@H]1[C@H](CO2)[C@H](c2ccccc2)[C@]2(C)C(=O)Nc3cc(F)ccc3C(=O)N12,1,.,.,2,.,.
COc1cccc(C(C(=O)NCC2CCCO2)N(C(=O)Cn2nnc3ccccc32)c2ccc(NC(C)=O)cc2)c1 (stereo not drawn),-1,-2,.,-4,.,.
Cc1sc2nc(N3CCOCC3)[nH]c(=O)c2c1-c1ccccc1,1,-5,-0.58,0,-6,12
CCN1CCN(C2=C(NS(=O)(=O)c3ccc(C)cc3)C(=O)c3ccccc3C2=O)CC1,1,5,.,-1,.,.
O=C(Nc1ccc(N2CCN(C(=O)c3ccccc3)CC2)c(Cl)c1)c1ccc(Br)o1,4,43,-0.65,-2,23,85*
CC(C)(C)NS(=O)(=O)c1cc(C(=O)Nc2sccc2C#N)ccc1Cl,-1,-14,0.079,-4,54*,9
Cc1cc(Nc2cccc(Cl)c2)nc(NCc2ccccc2)n1,3,58*,1.6,12,100*,106*
Cc1ccc(-c2[nH]ncc2/C=C(\C#N)C(=O)NC2CCCCC2)cc1,0,-12,0.55,0,35,72*
COc1cccc(-c2nc(CS(=O)(=O)CC(=O)Nc3cc(C)ccc3C)c(C)o2)c1,5,3,2.4,-2,-5,77*
CCOC(=O)C(C)Oc1ccc(NC(=O)C(Cl)Cl)cc1 (stereo not drawn),-1,-6,0.27,0,.,-13
SMILES,CHOP UPR activ,T cruzi repl,Dynein transport,XBP1 UPR activ,L major viab,CHOP inh
Cn1c(=O)c([N+](=O)[O-])c(NCc2ccccc2Cl)c2ccccc21,0,4,-0.38,3,.,22
C/C=C/Cn1c(SCc2ccc(C)cc2)nc2c1c(=O)[nH]c(=O)n2C,0,9,-0.43,7,14,94*
N#Cc1ccc(CC(C(=O)O)N2Cc3ccccc3C2=O)cc1 (stereo not drawn),-1,-5,.,0,.,.
Cc1ccc2nc(SCC(=O)N(CC(C)C)c3c(N)n(Cc4ccccc4)c(=O)[nH]c3=O)[nH]c2c1,0,-9,0.51,-2,.,-14
Brc1cc(Br)c2nc(-c3cccs3)ccc2c1,3,13,2.9,2,-4,69
Cc1ccc(/C=N/NC(=O)c2cc(-c3ccncc3)nc3ccccc23)o1,0,-3,.,11,.,.
Cc1sc2ncnc(N3CCC(C(=O)NNC(=O)COc4cccc(C(F)(F)F)c4)CC3)c2c1C,0,8,.,-2,.,.
COCCn1c(Cc2cccn2C)nnc1SCC(=O)NCc1ccc2c(c1)OCO2,-1,-9,2.3,-1,3,-13
CC(C)NC(=O)C(c1ccc(F)cc1)N(C(=O)CCC(=O)Nc1ccccn1)c1cccc(F)c1 (stereo not drawn),5,-21,.,-5,.,.
O=C(Cn1nnc(-c2ccccc2)n1)OCc1ccccc1,-2,-7,-0.92,0,-5,76*
COCCCNCCCCOc1ccccc1-c1ccccc1,-1,10,-0.098,0,98*,18
Cc1onc(-c2ccccc2)c1C(=O)N/N=C/c1cc2c(cc1Cl)OCO2,-1,-2,-0.68,-3,100*,8
Nn1c(SCC(=O)N2CCCc3ccccc32)nnc1-c1ccccc1,1,-9,-0.79,-1,-4,21
CCOC(=O)C1(Cc2ccccc2C(F)(F)F)CCN(Cc2ccon2)CC1,-2,13,-0.32,-1,.,5
COc1ccc(C(=O)NNC(=O)c2ccc(C(C)(C)C)cc2)cc1,-2,12,-0.27,0,-2,84*
Cc1ccc(Oc2ncc(CN3CCOCC3)s2)cc1,0,-12,2.2,2,77*,-12
CCOC(=O)C1(Cc2ccccc2C(F)(F)F)CCN(C(C)CCn2cccn2)CC1 (stereo not drawn),-2,68*,-0.84,-4,49,20
CN1/C(=C\C(=O)c2cccnc2)C(C)(C)c2ccccc21,2,6,-0.45,1,7,14
COc1cc(OC)cc(-c2c(-c3cccs3)c3cc(-c4ccc(N(C)C)nc4)ccc3n2C)c1,-1,.,.,-2,.,.
COC(=O)c1c(NC(=O)CN2CCN(Cc3ccc4c(c3)OCO4)CC2)sc(C)c1C,0,59*,-1.1,-1,49,80*
O=S(Cc1ccc(Cl)cc1)CC(O)(c1ccccc1)c1ccccc1 (stereo not drawn),-3,-4,0.75,1,9,21
O=c1oc2ccccc2nc1/C=C(O)/C=C/c1ccc(F)cc1,3,-20,-0.068,-3,61*,9

# Screening data from PubChem BioAssay.
